Test [1] can be described thus: Growth inhibition of fulvestrant-resistant human MCF7:CFR cells measured after 5 days by Hoechst 33342 dye based imaging analysis. The test is classed as functional, cell-based. The conditions noted are these: 120 h. A digest of the protocol: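 MCF-7:CFR cells kept 2 days in phenol red-free RPMI 1640 with 10% charcoal–dextran FBS, then seeded at 2000 cells/well. Single treatment at 0.1 nM–10 μM (0.1% DMSO final) for 5 days. Nuclei stained with Hoechst 33342 and counted by imaging. Survival normalized to DMSO (100%) and JQ1 3 μM (0%). Mean ± SEM from at least two passages, triplicates in each.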

Test [2] has as its target T1, Bromodomain-containing protein 4 (Homo sapiens, UniProt O60885). Description: Displacement of APC-labeled biotinylated-avidin from Euphorium-chelated recombinant human BRD4 bromodomain 1 expressed in Escherichia coli preincubated for 15 mins followed by APC-labeled biotinylated-avidin addition and measured after 1 hr under dark condition by TR-FRET assay. A general note: Time-resolved FRET reads energy transfer from a long-lived donor to a nearby acceptor.

Test [3] has as its target T1, Bromodomain-containing protein 4. Description: Displacement of APC-labeled biotinylated-avidin from Euphorium-chelated recombinant human BRD4 bromodomain 2 expressed in Escherichia coli preincubated for 15 mins followed by APC-labeled biotinylated-avidin addition and measured after 1 hr under dark condition by TR-FRET assay.
The subject of test [4] is MCF7:CFR. Description: Growth inhibition of fulvestrant-resistant human MCF7:CFR 3D spheroid cells at 100 nM supplemented with fresh medium containing compound every 2 to 3 days for 9 days by celltitre-glo assay relative to control. The test is classed as functional. A digest of the protocol:
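MCF-7:CFR cells seeded at 1000 cells/well in ultralow-attachment round-bottom plates and grown 24 h untreated as spheroids. Half the medium then replaced with 2× treatment medium, repeated every 2–3 days. Viability read by CellTiter-Glo 3D luminescence at day 9 and normalized to blank (medium plus reagent).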

Molecules are shown by their SMILES. Activity calls are given as the source filed them. No cut-off for these calls is given here.

The results in this text go back to ChEMBL document CHEMBL4610112, “Novel Pyrrolopyridone Bromodomain and Extra-Terminal Motif (BET) Inhibitors Effective in Endocrine-Resistant ER+ Breast Cancer with Acquired Resistance to Fulvestrant and Palbociclib” (J Med Chem, 2020).

Turning to `Cn1cc(-c2cc(NS(C)(=O)=O)c3ccn(Cc4ccc(F)cc4)c3c2)c2ccnc(O)c21`, the IC50 in test [1] turned out to be 17 nM; in test [2], 96 nM.
As for `CC(=O)Nc1cc(-c2cn(C)c3c(=O)[nH]ccc23)cc2c1ccn2C(C)(c1ccccn1)c1ccccn1`, the IC50 came to 21.6 nM in test [3], 11 nM in test [1] and 8.3 nM in test [2].
`Cn1cc(-c2cc(NS(C)(=O)=O)cc3ccn(Cc4ccc(F)cc4)c23)c2cc[nH]c(=O)c21`: the IC50 in test [1] was found to be 1990 nM; in test [2] it was 1180 nM.
Consider `Cn1cc(-c2cc(NS(C)(=O)=O)c3ccn(Cc4cccc(F)c4)c3c2)c2cc[nH]c(=O)c21`, for which the IC50 in test [1] stood at 70 nM; in test [2], 174 nM.
The corresponding values for `Cc1cccc(C)c1Cn1ccc2c(NS(C)(=O)=O)cc(-c3cn(C)c4c(=O)[nH]ccc34)cc21` are 49 nM and 175 nM.
Regarding `Cn1cc(-c2cc(NS(C)(=O)=O)c3cnn(Cc4ccc(F)cc4)c3c2)c2cc[nH]c(=O)c21`, the IC50 in test [1] turned out to be 68 nM; in test [2], 89 nM.
As to `CC/C(=C(\c1ccc(O)cc1)c1ccc(OCCN(C)C)cc1)c1ccccc1`, the “growth inhibition (GI)” value in test [4] was “inactive”.
With `Cn1cc(-c2cc(NS(C)(=O)=O)c3ccn(CC4CC(F)(F)C4)c3c2)c2cc[nH]c(=O)c21`, the IC50 in test [1] was 62 nM; in test [2], 161 nM.
For the compound `CC(C)C(=O)Nc1cc(-c2cn(C)c3c(=O)[nH]ccc23)cc2c1ccn2C(C)(c1ccccn1)c1ccccn1`, the IC50 in test [3] came to 62.8 nM; in test [1] it was 17 nM; in test [2] it was 13 nM.
In the case of `Cn1cc(-c2cc(NS(C)(=O)=O)c3ccn(C(C)(c4ccccn4)c4ccccn4)c3c2)c2cc[nH]c(=O)c21`, the half-maximal inhibitory concentration (IC50) in test [3] turned out to be 12.7 nM; in test [1], 10 nM; in test [2], 12.9 nM.
On to `CCS(=O)(=O)Nc1cc(-c2cn(C)c3c(=O)[nH]ccc23)cc2c1ccn2Cc1c(C)cccc1C`, for which the IC50 in test [1] came to 35 nM; in test [2] it was 158 nM.
In the case of `C[C@]12CC[C@@H]3c4ccc(O)cc4C[C@@H](CCCCCCCCC[S+]([O-])CCCC(F)(F)C(F)(F)F)[C@H]3[C@@H]1CC[C@@H]2O` (stereo not given in full), the “growth inhibition (GI)” value in test [4] is “inactive”.
Consider `CCS(=O)(=O)N(c1cccc2c1nc(-c1cn(C)c3c(=O)[nH]ccc13)n2Cc1ccc(F)cc1)S(=O)(=O)CC`, for which the concentration for half-maximal inhibition (IC50) in test [1] was determined as 1780 nM.
As to `Cc1cc(F)ccc1Cn1ccc2c(NS(C)(=O)=O)cc(-c3cn(C)c4c(=O)[nH]ccc34)cc21`, the IC50 in test [1] is 119 nM; in test [2], 600 nM.
In the case of `CCS(=O)(=O)Nc1cc(-c2cn(C)c3c(=O)[nH]ccc23)cc2c1ccn2Cc1ccc(F)cc1`, the IC50 amounted to 56 nM in test [1] and 48 nM in test [2].
The corresponding values for `Cc1cc(F)cc(C)c1Cn1ccc2cc(NS(C)(=O)=O)cc(-c3cn(C)c4c(=O)[nH]ccc34)c21` are 526 nM and 1400 nM.
`CCC(c1ccccn1)(c1ccccn1)n1ccc2c(NS(=O)(=O)CC)cc(-c3cn(C)c4c(=O)[nH]ccc34)cc21`: the IC50 turned out to be 2.2 nM in test [1] and 9.4 nM in test [2].
Regarding `Cc1cc(F)ccc1Cn1ccc2cc(NS(C)(=O)=O)cc(-c3cn(C)c4c(=O)[nH]ccc34)c21`, the concentration for half-maximal inhibition (IC50) in test [1] was found to be 3580 nM; in test [2], 1000 nM.
With `CCS(=O)(=O)Nc1cc(-c2cn(C)c3c(O)nccc23)cc2c1cnn2Cc1ccc(F)cc1`, the IC50 was 25 nM in test [1] and 54 nM in test [2].
The matching figures for `CCS(=O)(=O)Nc1cc(-c2cn(C)c3c(=O)[nH]ccc23)cc2c1ccn2C(c1ccccc1)c1ccccc1`: 15 nM and 83 nM.
On to `COc1nnc2ccc(N3CCC(c4ccc(OCCN5CCN(C)C(=O)[C@H]5C)cc4)CC3)nn12`, for which the “growth inhibition (GI)” value in test [4] is “Active”.
For the compound `CCS(=O)(=O)Nc1cccc2c1nc(-c1cn(C)c3c(=O)[nH]ccc13)n2Cc1ccc(F)cc1`, the IC50 was determined as 708 nM in test [1] and 1430 nM in test [2].
For `Cn1cc(-c2cc(NS(C)(=O)=O)c3ccn(CC4(C)COC4)c3c2)c2cc[nH]c(=O)c21`, the values for the IC50 in test [1] and in test [2] were 134 nM and 180 nM, respectively.

As a reminder, the IC50 is the point on the concentration scale where inhibition reaches its midpoint.
